Publication PMC4160279 (Journal of the American Chemical Society, 2014)
“And” between values parts separate entries of the source, which are not always exact repeats. Equal entries are not always repeated.

Key:
NoV VA115 P dimer = experiment: Direct ESI-MS assay, NoV VA115 P dimer; parameters: species or system human NoV VA115 (GI.3); details: intrinsic (per binding site) association constant; aqueous ammonium acetate (200 mM), pH 7, 25 °C
How it was run: (§1)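 Recombinant P dimer, buffer-exchanged into ammonium acetate and quantified by UV, was mixed (e.g., 12 μM) with ganglioside oligosaccharide (e.g., 80 μM) and reference protein (4 μM). Nanoelectrospray in negative ion mode used capillary −0.8 kV, cone 60 V and source 60 °C. Runs covered ≥4 initial ligand concentrations in triplicate. Ka,int came from bound/free abundance ratios, corrected for nonspecific binding, with two equivalent sites.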

NoV VA387 P dimer [1] = experiment: Direct ESI-MS assay, NoV VA387 P dimer; parameters: species or system human NoV VA387 (GII.4); details: intrinsic (per binding site) association constant; aqueous ammonium acetate (200 mM), pH 7, 25 °C
How it was run: as §1

NoV VA387 P particle [2] = experiment: CaR-ESI-MS screening assay; assay type: binding, human NoV VA387 (GII.4); details: P particle (3 μM) and 10 μM of GD1a or GD1b
P dimer VA387 = P dimer VA387 (Human calicivirus NLV/VA98387/1998, UniProt Q913Z3); experiment: Direct ESI-MS assay; assay type: binding; details: n = 3
Chain of P dimer VA387 (Q913Z3 222-539): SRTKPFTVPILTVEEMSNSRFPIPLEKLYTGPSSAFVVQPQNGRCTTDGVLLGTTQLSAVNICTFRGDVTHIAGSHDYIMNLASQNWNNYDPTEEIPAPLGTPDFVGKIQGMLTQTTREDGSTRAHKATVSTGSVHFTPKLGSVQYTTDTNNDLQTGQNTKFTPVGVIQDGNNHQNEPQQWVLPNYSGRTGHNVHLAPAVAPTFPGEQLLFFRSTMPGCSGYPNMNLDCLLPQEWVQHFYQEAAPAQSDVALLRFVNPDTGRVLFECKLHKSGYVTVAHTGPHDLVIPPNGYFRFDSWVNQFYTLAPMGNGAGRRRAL
How it was run: (§2)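 Recombinant P dimer (P domain residues 222–539, made in E. coli via a GST fusion system) was titrated with at least four initial oligosaccharide concentrations, in triplicate. Example mix: 12 μM dimer, 80 μM ligand, 4 μM reference protein. Bound/free abundance ratios were taken as solution ratios after nonspecific-binding correction. Ka,int was fitted assuming two independent, equivalent sites.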

P dimer VA115 = biological target: T1, P dimer VA115 (Human calicivirus NLV/VA98115/1998, UniProt Q91H12); experiment: Direct ESI-MS assay; assay type: binding; details: n = 3
T1 sequence (Q91H12 227-545): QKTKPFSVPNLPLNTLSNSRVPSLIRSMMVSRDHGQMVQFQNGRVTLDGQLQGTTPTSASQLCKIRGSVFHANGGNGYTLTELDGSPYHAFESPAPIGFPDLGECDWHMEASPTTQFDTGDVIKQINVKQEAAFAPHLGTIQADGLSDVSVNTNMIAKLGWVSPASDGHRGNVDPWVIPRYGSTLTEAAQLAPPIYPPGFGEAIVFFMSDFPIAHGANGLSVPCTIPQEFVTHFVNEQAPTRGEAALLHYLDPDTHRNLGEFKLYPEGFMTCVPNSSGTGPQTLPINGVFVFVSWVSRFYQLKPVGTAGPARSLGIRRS
How it was run: as §2

NoV VA387 P dimer [3] = details: reported values; cited from earlier work
NoV VA387 P particle [4] = experiment: Proxy protein ESI-MS method, VA387 P particle; assay type: binding, human NoV VA387 (GII.4); details: aqueous ammonium acetate (160 mM), pH 7, 25 °C; Gal-3C as proxy protein
How it was run: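 Gal-3C proxy (3.0 μM), ubiquitin reference (1.0 μM) and GM3 trisaccharide (40 μM) were mixed with VA387 P particle at 0–7.2 μM (0–172.8 μM monomer); the 24-mer came from E. coli. Positive-mode nanoESI. GM3-bound/free proxy ratio was measured after nonspecific-binding correction. Ka,int per site was derived from the ratio change using the known proxy association constant and binding-site concentration.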

[5] = biological target: recombinant fragment of the C-terminus of human galectin-3 (Gal-3C) (Homo sapiens, UniProt P17931); experiment: ESI-MS binding of ligand to proxy protein Gal-3C; details: association constant of proxy protein for the ligand
Chain of recombinant fragment of the C-terminus of human galectin-3 (Gal-3C) (P17931 118-248 limits assumed): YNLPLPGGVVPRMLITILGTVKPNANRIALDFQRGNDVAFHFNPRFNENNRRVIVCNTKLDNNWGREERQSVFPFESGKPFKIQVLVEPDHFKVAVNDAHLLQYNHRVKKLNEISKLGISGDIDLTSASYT

NoV VA387 VLP = experiment: Proxy protein ESI-MS method, VA387 VLP; assay type: binding, human NoV VA387 (GII.4); details: aqueous ammonium acetate (160 mM), pH 7, 25 °C; Gal-3C as proxy protein
How it was run: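 VLPs were expressed from VA387 VP1 in Sf9 cells by recombinant baculovirus and purified on a sucrose gradient, then tested at 0–570 nM (0–102.6 μM monomer). Each mix held Gal-3C proxy (3.0 μM), ubiquitin reference (1.0 μM) and GM3 trisaccharide (40 μM). Positive-mode nanoESI. Ka,int per site came from the corrected proxy bound/free ratio versus VLP concentration, using the known proxy affinity.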

CC(=O)N[C@H]1[C@H](O[C@@H]2[C@H](O[C@]3(C(=O)O)C[C@H](O)[C@@H](NC(C)=O)[C@H]([C@H](O)[C@H](O)CO)O3)[C@@H](O)[C@H](O[C@H]3[C@H](O)[C@@H](O)C(O)O[C@@H]3CO)O[C@@H]2CO)O[C@H](CO)[C@H](O)[C@@H]1O[C@@H]1O[C@H](CO)[C@H](O)[C@H](O[C@]2(C(=O)O)C[C@H](O)[C@@H](NC(C)=O)[C@H]([C@H](O)[C@H](O)CO)O2)[C@H]1O (stereo partly drawn) [GD1a]
Ka,int P dimer VA115 (NoV VA115 P dimer): 320 ± 90 M^–1 | Ka,int P dimer VA387 (NoV VA387 P dimer [1]): <100 M^–1 | binding to P particle, ligand tested alone (NoV VA387 P particle [2]): binds

CC(=O)N[C@H]1[C@H]([C@H](O)[C@H](O)CO)O[C@@](O[C@H](CO)[C@@H](O)[C@@H]2O[C@@](O[C@H]3[C@@H](O)[C@@H](CO)O[C@@H](O[C@H]4[C@H](O)[C@@H](O)C(O)O[C@@H]4CO)[C@@H]3O)(C(=O)O)C[C@H](O)[C@H]2NC(C)=O)(C(=O)O)C[C@@H]1O (stereo partly drawn) [GD3, GD3 ganglioside oligosaccharide (Neu5Aca2-8Neu5Aca2-3Galb1-4Glc)]
Kd (P dimer VA387): 2940 µM | Kd (P dimer VA115): 2380 µM

CC(=O)N[C@H]1[C@H](O[C@@H]2[C@H](O[C@]3(C(=O)O)C[C@H](O)[C@@H](NC(C)=O)[C@H]([C@H](O)[C@@H](CO)O[C@]4(C(=O)O)C[C@H](O)[C@@H](NC(C)=O)[C@H]([C@H](O)[C@@H](CO)O[C@]5(C(=O)O)C[C@H](O)[C@@H](NC(C)=O)[C@H]([C@H](O)[C@H](O)CO)O5)O4)O3)[C@@H](O)[C@H](O[C@H]3[C@H](O)[C@@H](O)C(O)O[C@@H]3CO)O[C@@H]2CO)O[C@H](CO)[C@H](O)[C@@H]1O[C@@H]1O[C@H](CO)[C@H](O)[C@H](O)[C@H]1O (stereo partly drawn) [GT1c, GT1c ganglioside oligosaccharide (Galb1-3GalNAcb1-4(Neu5Aca2-8Neu5Aca2-8Neu5Aca2-3)Galb1-4Glc)]
Ka,int (P dimer VA387): <100 M⁻¹ | Ka,int (P dimer VA115): 260 ± 110 M⁻¹

CC(=O)N[C@H]1C(O)O[C@H](CO)[C@H](O)[C@@H]1O[C@@H]1O[C@H](CO)[C@H](O)[C@H](O[C@H]2O[C@H](CO)[C@H](O)[C@H](O)[C@H]2O)[C@H]1O[C@@H]1O[C@@H](C)[C@@H](O)[C@@H](O)[C@@H]1O (stereo partly drawn) [B3, B type 3 tetrasaccharide]
intrinsic affinity (Ka,int) of HBGA ligands (NoV VA387 P dimer [3]): 1500 ± 150 M^–1

CC(=O)N[C@H]1[C@H]([C@H](O)[C@H](O)CO)O[C@@](O[C@H]2[C@@H](O)[C@@H](CO)O[C@@H](O[C@H]3[C@H](O)[C@@H](O)C(O)O[C@@H]3CO)[C@@H]2O)(C(=O)O)C[C@@H]1O (stereo partly drawn) [GM3]
Ka,int P dimer VA115 (NoV VA115 P dimer): 1300 ± 130 M^–1 | affinity (Ka,int) for VA387 P particle (NoV VA387 P particle [4]): 2600 ± 200 M^–1 | Ka,int P dimer VA387 (NoV VA387 P dimer [1]): 1500 M^–1 and 1500 ± 150 M^–1 | affinity for Gal-3C [5]: (1.20 ± 0.02) × 10^4 M^–1 | affinity (Ka,int) for VA387 VLP (NoV VA387 VLP): 5500 ± 600 M^–1

CC(=O)N[C@H]1[C@H](O[C@@H]2[C@H](O)[C@@H](O)[C@H](O[C@H]3[C@H](O)[C@@H](O)C(O)O[C@@H]3CO)O[C@@H]2CO)O[C@H](CO)[C@H](O)[C@@H]1O[C@@H]1O[C@H](CO)[C@H](O)[C@H](O[C@]2(C(=O)O)C[C@H](O)[C@@H](NC(C)=O)[C@H]([C@H](O)[C@H](O)CO)O2)[C@H]1O (stereo partly drawn) [GM1b, GM1b ganglioside oligosaccharide (Neu5Aca2-3Galb1-3GalNAcb1-4Galb1-4Glc)]
Kd (P dimer VA387): 5560 µM | Kd (P dimer VA115): 2080 µM

CC(=O)N[C@H]1[C@H](O[C@@H]2[C@H](O[C@]3(C(=O)O)C[C@H](O)[C@@H](NC(C)=O)[C@H]([C@H](O)[C@H](O)CO)O3)[C@@H](O)[C@H](O[C@H]3[C@H](O)[C@@H](O)C(O)O[C@@H]3CO)O[C@@H]2CO)O[C@H](CO)[C@H](O)[C@@H]1O[C@@H]1O[C@H](CO)[C@H](O)[C@H](O)[C@H]1O (stereo partly drawn) [GM1a, GM1a ganglioside oligosaccharide (Galb1-3GalNAcb1-4(Neu5Aca2-3)Galb1-4Glc)]
Kd (P dimer VA387): 2860 µM | Kd (P dimer VA115): 2500 µM

CC(=O)N[C@H]1[C@H]([C@H](O)[C@H](O)CO)O[C@@](O[C@H]2[C@@H](O)[C@@H](CO)O[C@@H](O[C@H]3[C@H](O)[C@@H](O)C(O)O[C@@H]3CO)[C@@H]2O)(C(=O)O)C[C@@H]1O (stereo partly drawn) [GM3, GM3 ganglioside oligosaccharide (GM3 trisaccharide, Neu5Aca2-3Galb1-4Glc)]
Kd (P dimer VA387): 667 µM | Kd (P dimer VA115): 769 µM

CC(=O)N[C@H]1[C@H](O[C@@H]2[C@H](O[C@]3(C(=O)O)C[C@H](O)[C@@H](NC(C)=O)[C@H]([C@H](O)[C@H](O)CO)O3)[C@@H](O)[C@H](O[C@H]3[C@H](O)[C@@H](O)C(O)O[C@@H]3CO)O[C@@H]2CO)O[C@H](CO)[C@H](O)[C@@H]1O (stereo partly drawn) [GM2, GM2 ganglioside oligosaccharide (GalNAcb1-4(Neu5Aca2-3)Galb1-4Glc)]
Kd (P dimer VA387): 2780 µM | Kd (P dimer VA115): 1430 µM
